Measured values: ChEMBL document CHEMBL1151161, “Isolation from Eucalyptus occidentalis and identification of a new kaempferol derivative that induces apoptosis in human myeloid leukemia cells” (J Nat Prod, 2004)
Active and inactive are the calls of the source. The rule behind the calls is not given here.

Assays:
HL-60 [1] = test: Induction of apoptosis in human HL60 cells assessed as morphological changes at 30 uM after 12 hrs by Hoechst 33258 staining based fluorescence microscopy; assay type: functional, cell-based
Outline: (§1)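 HL-60 cells were treated for 12 h at 10–30 µM, with 10 µM etoposide as positive control. Cells were fixed in 3% paraformaldehyde for 10 min, then stained with 10 µg/mL Hoechst 33258 for 30 min at 37 °C. Nuclei with condensed or fragmented chromatin were scored as apoptotic, counting ≥500 cells per sample, in triplicate.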

HL-60 [2] = test: Induction of apoptosis in human HL60 cells assessed as induction of DNA cleavage at 10 uM after 12 hrs by gel electrophoresis; assay type: functional, cell-based
Outline: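 HL-60 cells (1×10^6) were lysed in Tris pH 8.0/EDTA/0.5% SDS with RNase A for 1 h at 37 °C, then proteinase K for 2 h at 50 °C. DNA was phenol-chloroform extracted and run on 2% agarose with ethidium bromide staining. The legend gives 24 h treatment while the text gives 12 h.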

HL-60 [3] = test: Cytotoxicity against human HL60 cells after 72 hrs by MTT assay; assay type: functional, cell-based; details: HL-60, 72 h
Outline: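 HL-60 cells kept in RPMI-1640 with 10% heat-inactivated FBS at 37 °C and 5% CO2, resuspended in fresh medium 24 h before treatment. Cells at 1×10^4/well were exposed continuously to a concentration series for 72 h at 37 °C, with final DMSO ≤0.5%. Read-out was MTT reduction at OD 570 nm as % of DMSO control. IC50 was curve-fitted for each experiment; points were triplicates.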

HL-60 [4] = test: Induction of apoptosis in human HL60 cells assessed as induction of PARP1 cleavage after 24 hrs by Western blot; assay type: functional, cell-based
Outline: (§2)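 About 7×10^5 exponentially growing HL-60 cells were treated at 37 °C for 6 or 24 h. Lysates in Hepes/NaCl/NP-40 buffer with protease inhibitors were cleared at 10 000g. 50 µg protein was run on 7.5% SDS-PAGE and probed with anti-PARP-1 (1:1000), with ECL detection. The 85 kDa fragment versus the 116 kDa intact band was the apoptosis marker.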

HL-60 [5] = test: Induction of apoptosis in human HL60 cells assessed as cytochrome release at 10 uM by Western blot; assay type: functional, cell-based
Outline: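 Exponentially growing HL-60 cells were treated for 6 h. The cytosolic fraction was obtained by hypotonic sucrose-buffer swelling on ice, needle lysis, a 1000g spin, then 105 000g for 45 min at 4 °C. 50 µg cytosolic protein was run on SDS/15% PAGE and immunoblotted with anti-cytochrome c (1:250), with ECL detection.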

HL-60 [6] = test: Induction of apoptosis in human HL60 cells assessed as morphological changes after 12 hrs by Hoechst 33258 staining based fluorescence microscopy; assay type: functional, cell-based; outline: as §1
HL-60 [7] = test: Induction of apoptosis in human HL60 cells at 30 uM after 12 hrs by Hoechst 33258 staining based fluorescence microscopy; assay type: functional; outline: as §1
HL-60 [8] = test: Induction of apoptosis in human HL60 cells assessed as induction of PARP1 cleavage after 6 hrs by Western blot; assay type: functional, cell-based; outline: as §2
HL-60 [9] = test: Induction of apoptosis in human HL60 cells assessed as fold increase in caspase 3 activation at 30 uM relative to control; assay type: functional
Outline: (§3)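 HL-60 cells were exposed for 12 h to 1–30 µM. Lysates were made in Hepes pH 7.4/DTT/CHAPS buffer and protein was measured by Bradford. About 20 µg protein was incubated at 37 °C with DEVD-pNA (caspase-3) or IETD-pNA (caspase-8). Net A405 increase was expressed as fold over untreated control, in duplicate.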

HL-60 [10] = test: Induction of apoptosis in human HL60 cells assessed as fold increase in caspase 8 activation at 10 uM relative to control; assay type: functional; outline: as §3

SMILES	Activity (HL-60 [1])	Activity (HL-60 [2])	IC50 (HL-60 [3]) [µM]	Activity (HL-60 [4])	Activity (HL-60 [5])	Activity (HL-60 [6])	Activity (HL-60 [7]) [%]	Activity (HL-60 [8])	fold change (FC) (HL-60 [9])	fold change (FC) (HL-60 [10])
COc1c(-c2ccc(O)cc2)oc2c(C)c(O)c(C)c(O)c2c1=O	Active	Active	7.4	Active	Active	Dose-dependent effect	26.6	–	–	–
COc1ccc(-c2oc3c(C)c(O)c(C)c(O)c3c(=O)c2OC)cc1	Active	Active	1.7	Active	Active	Dose-dependent effect	47.8	Active	1.9	3.7
